Structures are written as SMILES. The source made the active and inactive calls. The calls are words filed in the database; no cut-off is given here.

The test system of data set [1] is Staphylococcus epidermidis. The experiment in a line: Antibiofilm activity against Staphylococcus epidermidis ATCC 12228 incubated for 24 hrs by crystal violet-staining based assay. Type of data set: functional. Put shortly: (§1)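 Biofilm prevention: 0.5 McFarland inoculum (2.5 µL) in 100 µL TSB with 2% w/v glucose, compound present from the start over 100–0.1 µg/mL, 37 °C 24 h. Washed with PBS, stained 0.1% w/v crystal violet 30 min, eluted with 33% v/v acetic acid, read at 570 nm. BIC50 (50% inhibition versus untreated control) derived by linear regression; triplicate, repeated at least twice.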

Data set [2] relates to Staphylococcus aureus. The experiment in a line: Antibiofilm activity against Staphylococcus aureus ATCC 6538 incubated for 24 hrs by crystal violet-staining based assay. Type of data set: functional. The gist of the method:
as §1

For data set [3], the system named is Pseudomonas aeruginosa. The experiment in a line: Antimicrobial activity against Pseudomonas aeruginosa ATCC 15442 assessed as growth inhibition of planktonic forms incubated for 24 hrs. In kind it is organism-based. Conditions: in vitro. The gist of the method:
(§2)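 Broth microdilution in tryptic soy broth. Two-fold series 100 to 0.75 μg/mL made from a 1 mg/mL stock in 0.9% NaCl. Inoculum ~10⁶ cfu/mL taken from a 24 h culture, 37 °C 24 h.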

The subject of data set [4] is Staphylococcus aureus. The experiment in a line: Antimicrobial activity against Staphylococcus aureus ATCC 25923 assessed as growth inhibition of planktonic forms incubated for 24 hrs. In kind it is organism-based. As to conditions: in vitro. Put shortly: as §2
In data set [5] the test system is Escherichia coli. The experiment in a line: Antibiofilm activity against Escherichia coli ATCC 25922 incubated for 24 hrs by crystal violet-staining based assay. Type of data set: functional. The gist of the method: as §1
Data set [6] has as its system Staphylococcus aureus. The experiment in a line: Antimicrobial activity against Staphylococcus aureus ATCC 6538 assessed as growth inhibition of planktonic forms incubated for 24 hrs. In kind it is organism-based. As to conditions: in vitro. The gist of the method: as §2
In data set [7] the test system is Pseudomonas aeruginosa. The experiment in a line: Antibiofilm activity against Pseudomonas aeruginosa ATCC 15442 incubated for 24 hrs by crystal violet-staining based assay. In kind it is functional. Put shortly: as §1
Data set [8] deals with Staphylococcus epidermidis. The experiment in a line: Antimicrobial activity against Staphylococcus epidermidis ATCC 12228 assessed as growth inhibition of planktonic forms incubated for 24 hrs. As to conditions: in vitro. Type of data set: organism-based. Put shortly:
as §2

Data set [9] deals with Escherichia coli. The experiment in a line: Antimicrobial activity against Escherichia coli ATCC 25922 assessed as growth inhibition of planktonic forms incubated for 24 hrs. In kind it is organism-based. Conditions: in vitro. The gist of the method:
as §2

For data set [10], the system named is Staphylococcus aureus. The experiment in a line: Antibiofilm activity against Staphylococcus aureus ATCC 25923 incubated for 24 hrs by crystal violet-staining based assay. In kind it is functional. The gist of the method:
as §1

In data set [11] the test system is Escherichia coli. The experiment in a line: Antibiofilm activity against Escherichia coli ATCC 25922 assessed as inhibition of biofilm formation at 100 ug/ml incubated for 24 hrs by crystal violet-staining based assay. In kind it is functional. As to conditions: ATCC 25922, 24 h.
Data set [12] concerns Pseudomonas aeruginosa. The experiment in a line: Antibiofilm activity against Pseudomonas aeruginosa ATCC 15442 assessed as inhibition of biofilm formation at 100 ug/ml incubated for 24 hrs by crystal violet-staining based assay. As to conditions: ATCC 15442, 24 h. Type of data set: functional.

As a reminder, the inhibition is the share of the control response that was lost under treatment. As for `Br.Cn1cc(-c2nn3cc(-c4ccc([N+](=O)[O-])cc4)nc3s2)c2cc(Br)ccc21`, the MBIC50 in data set [1] worked out at 71.7 µM; with Staphylococcus aureus [2], 3.1 µM; in the data set on Escherichia coli [5], 19.6 µM; in the data set with Pseudomonas aeruginosa [7], 38.6 µM; in the data set with Staphylococcus aureus [10], 20.9 µM. The inhibition entry (in data set [1]; in the data set with Staphylococcus aureus [2]; in the data set with Escherichia coli [5]; in the data set with Pseudomonas aeruginosa [7]; with Staphylococcus aureus [10]) was “Dose-dependent effect” throughout. In addition, the MIC (in the data set on Pseudomonas aeruginosa [3]; with Staphylococcus aureus [4]; with Staphylococcus aureus [6]; in data set [8]; in the data set with Escherichia coli [9]) was greater than 100 µg/mL in each case.

Take `Br.COc1ccc(OC)c(-c2cn3nc(-c4c[nH]c5ccc(Br)cc45)sc3n2)c1`: the MBIC50 in data set [1] stood at 36.1 µM; in the data set with Staphylococcus aureus [2], 16.5 µM; with Staphylococcus aureus [10] it was 26.4 µM. Also, the inhibition entry (in [1]; in the data set on Staphylococcus aureus [2]; in the data set on Staphylococcus aureus [10]) was “Dose-dependent effect” each time. For the same compound, the MIC (in the data set with Pseudomonas aeruginosa [3]; in the data set on Staphylococcus aureus [4]; with Staphylococcus aureus [6]; in [8]; in the data set with Escherichia coli [9]) was greater than 100 µg/mL throughout. Moreover, the inhibition at 100 µg/mL in the data set with Escherichia coli [11] and in the data set on Pseudomonas aeruginosa [12] was less than 15% in each case.

For the compound `FC(F)(F)c1ccc(-c2cn3nc(-c4c[nH]c5ccccc45)sc3n2)cc1`, the MBIC50 entry (in [1]; in the data set with Staphylococcus aureus [2]; in the data set with Escherichia coli [5]; with Pseudomonas aeruginosa [7]; in the data set on Staphylococcus aureus [10]) was “inactive” each time. For the same compound, the MIC (in the data set on Pseudomonas aeruginosa [3]; in the data set with Staphylococcus aureus [4]; with Staphylococcus aureus [6]; in data set [8]; in the data set on Escherichia coli [9]) was greater than 100 µg/mL in each case.

Regarding `Br.COc1cccc(-c2cn3nc(-c4c[nH]c5ccc(Br)cc45)sc3n2)c1`, the MBIC50 entry (in data set [1]; with Staphylococcus aureus [2]; in the data set with Escherichia coli [5]; in the data set with Pseudomonas aeruginosa [7]; in the data set on Staphylococcus aureus [10]) was “inactive” in each case. In addition, the MIC (with Pseudomonas aeruginosa [3]; in the data set with Staphylococcus aureus [4]; with Staphylococcus aureus [6]; in data set [8]; in the data set with Escherichia coli [9]) was greater than 100 µg/mL in each case.

Regarding `Br.c1ccc(-c2cn3nc(-c4c[nH]c5ccccc45)sc3n2)cc1`, the MBIC50 in data set [1] was found to be 59.1 µM; in the data set on Staphylococcus aureus [2], 46.5 µM; in the data set with Staphylococcus aureus [10], 35.9 µM. Besides, the inhibition result (in [1]; in the data set with Staphylococcus aureus [2]; with Staphylococcus aureus [10]) was “Dose-dependent effect” throughout. Besides, the MIC (in the data set with Pseudomonas aeruginosa [3]; in the data set with Staphylococcus aureus [4]; with Staphylococcus aureus [6]; in data set [8]; in the data set on Escherichia coli [9]) was greater than 100 µg/mL in each case. The inhibition at 100 µg/mL in the data set with Escherichia coli [11] and in the data set on Pseudomonas aeruginosa [12] was less than 15% each time.

On to `Br.Cn1cc(-c2nn3cc(-c4ccc(F)cc4)nc3s2)c2cc(Br)ccc21`, for which the MBIC50 entry (in data set [1]; in the data set with Staphylococcus aureus [2]; in the data set with Escherichia coli [5]; with Pseudomonas aeruginosa [7]; with Staphylococcus aureus [10]) was “inactive” each time. Besides, the MIC (in the data set with Pseudomonas aeruginosa [3]; in the data set on Staphylococcus aureus [4]; in the data set with Staphylococcus aureus [6]; in data set [8]; in the data set with Escherichia coli [9]) was greater than 100 µg/mL throughout.

For `Br.COc1cccc(-c2cn3nc(-c4c[nH]c5ccccc45)sc3n2)c1`, the MBIC50 in [1] came out at 33.4 µM; with Staphylococcus aureus [2] it was 37 µM; with Escherichia coli [5], 69.7 µM; with Pseudomonas aeruginosa [7] it was 80.2 µM; with Staphylococcus aureus [10], 80.2 µM. Moreover, the inhibition entry (in data set [1]; in the data set with Staphylococcus aureus [2]; with Escherichia coli [5]; with Pseudomonas aeruginosa [7]; in the data set on Staphylococcus aureus [10]) was “Dose-dependent effect” in each case. Further, the MIC (in the data set on Pseudomonas aeruginosa [3]; with Staphylococcus aureus [4]; with Staphylococcus aureus [6]; in data set [8]; with Escherichia coli [9]) was greater than 100 µg/mL each time.

`Br.Cn1cc(-c2nn3cc(-c4ccc(F)cc4)nc3s2)c2ccccc21`: the MBIC50 in [1] came to 68.9 µM; in the data set on Staphylococcus aureus [2], 17.9 µM; in the data set with Staphylococcus aureus [10], 8.6 µM. In addition, the inhibition entry (in [1]; in the data set with Staphylococcus aureus [2]; with Staphylococcus aureus [10]) was “Dose-dependent effect” throughout. Also, the MIC (in the data set on Pseudomonas aeruginosa [3]; in the data set with Staphylococcus aureus [4]; with Staphylococcus aureus [6]; in data set [8]; with Escherichia coli [9]) was greater than 100 µg/mL in each case. Further, the inhibition at 100 µg/mL in the data set with Escherichia coli [11] and in the data set on Pseudomonas aeruginosa [12] was less than 15% throughout.

Take `Br.Brc1ccc2[nH]cc(-c3nn4cc(-c5ccccc5)nc4s3)c2c1`: the MBIC50 result (in data set [1]; in the data set on Staphylococcus aureus [2]; in the data set on Escherichia coli [5]; in the data set on Pseudomonas aeruginosa [7]; in the data set on Staphylococcus aureus [10]) was “inactive” throughout. Moreover, the MIC (in the data set on Pseudomonas aeruginosa [3]; in the data set with Staphylococcus aureus [4]; in the data set with Staphylococcus aureus [6]; in data set [8]; in the data set with Escherichia coli [9]) was greater than 100 µg/mL each time.

On to `Br.Fc1ccc(-c2cn3nc(-c4c[nH]c5ccc(Cl)cc45)sc3n2)cc1`, for which the figures for the MBIC50 (in [1]; with Staphylococcus aureus [2]; with Staphylococcus aureus [10]) were 100.7 µM, 24.2 µM and 51.3 µM, respectively. The inhibition entry (in data set [1]; in the data set on Staphylococcus aureus [2]; in the data set on Staphylococcus aureus [10]) was “Dose-dependent effect” each time. The MIC (with Pseudomonas aeruginosa [3]; in the data set with Staphylococcus aureus [4]; with Staphylococcus aureus [6]; in [8]; in the data set on Escherichia coli [9]) was greater than 100 µg/mL each time. Besides, the inhibition at 100 µg/mL in the data set on Escherichia coli [11] and in the data set with Pseudomonas aeruginosa [12] was less than 15% in each case.

On to `FC(F)(F)c1ccc(-c2cn3nc(-c4c[nH]c5ccc(Br)cc45)sc3n2)cc1`, for which the MBIC50 in data set [1] turned out to be 19.2 µM; in the data set with Staphylococcus aureus [2], 13.3 µM; with Staphylococcus aureus [10], 16.8 µM. The inhibition result (in data set [1]; in the data set with Staphylococcus aureus [2]; in the data set on Staphylococcus aureus [10]) was “Dose-dependent effect” each time. The MIC (in the data set on Pseudomonas aeruginosa [3]; in the data set on Staphylococcus aureus [4]; in the data set on Staphylococcus aureus [6]; in [8]; with Escherichia coli [9]) was greater than 100 µg/mL in each case. Also, the inhibition at 100 µg/mL in the data set on Escherichia coli [11] and in the data set with Pseudomonas aeruginosa [12] was less than 15% each time.

Take `O=[N+]([O-])c1ccc(-c2cn3nc(-c4c[nH]c5ccccc45)sc3n2)cc1`: the MBIC50 in data set [1] is 41.2 µM; with Staphylococcus aureus [2] it was 20.2 µM; in the data set with Staphylococcus aureus [10], 47.5 µM. Moreover, the inhibition entry (in [1]; in the data set with Staphylococcus aureus [2]; with Staphylococcus aureus [10]) was “Dose-dependent effect” each time. Moreover, the MIC (with Pseudomonas aeruginosa [3]; in the data set on Staphylococcus aureus [4]; in the data set on Staphylococcus aureus [6]; in [8]; in the data set on Escherichia coli [9]) was greater than 100 µg/mL each time. Moreover, the inhibition at 100 µg/mL in the data set with Escherichia coli [11] and in the data set with Pseudomonas aeruginosa [12] was less than 15% in each case.

Regarding `COc1ccc(OC)c(-c2cn3nc(-c4cn(C)c5ccc(Cl)cc45)sc3n2)c1`, the MBIC50 stood at 8.1 µM in data set [1], 69.4 µM in the data set on Staphylococcus aureus [2] and 163 µM with Staphylococcus aureus [10]. The inhibition result (in [1]; in the data set on Staphylococcus aureus [2]; in the data set with Staphylococcus aureus [10]) was “Dose-dependent effect” in each case. The MIC (in the data set on Pseudomonas aeruginosa [3]; with Staphylococcus aureus [4]; in the data set on Staphylococcus aureus [6]; in data set [8]; in the data set with Escherichia coli [9]) was greater than 100 µg/mL throughout. The inhibition at 100 µg/mL in the data set with Escherichia coli [11] and in the data set on Pseudomonas aeruginosa [12] was less than 15% throughout.

Source of the values: ChEMBL document CHEMBL4339190, “2,6-Disubstituted imidazo[2,1-b][1,3,4]thiadiazole derivatives as potent staphylococcal biofilm inhibitors” (Eur J Med Chem, 2019).
